Converted amounts (≈) assume the structure as drawn. “And” between values parts separate entries of the source, which are not always exact repeats. Equal values may be shown once. “Also recorded” adds a separate entry of the source.

Broadly, the MIC is the smallest concentration in the dilution series that meets the test's criterion for growth inhibition. For orientation: LC50 means the concentration lethal to half of the exposed cells or organisms.

The subject of one series is Rhipicephalus microplus. Conditions: encapsulated in Saccharomyces cerevisiae; ref da Silva Lima et al., 2017; cited from earlier work.
A further series concerns ruminal incubations. The following applies: ref Miró et al., 2020b; cited from earlier work.
Another series deals with sheep liver microsomes. Conditions: ref Miró et al. 2020b, 2020c; cited from earlier work.
The conditions of series [1]: ref Miró et al., 2020b; cited from earlier work.
The next series concerns the target T1, CYP1A1 (Ovis aries, UniProt P56591).
T1 sequence (P56591 1-519): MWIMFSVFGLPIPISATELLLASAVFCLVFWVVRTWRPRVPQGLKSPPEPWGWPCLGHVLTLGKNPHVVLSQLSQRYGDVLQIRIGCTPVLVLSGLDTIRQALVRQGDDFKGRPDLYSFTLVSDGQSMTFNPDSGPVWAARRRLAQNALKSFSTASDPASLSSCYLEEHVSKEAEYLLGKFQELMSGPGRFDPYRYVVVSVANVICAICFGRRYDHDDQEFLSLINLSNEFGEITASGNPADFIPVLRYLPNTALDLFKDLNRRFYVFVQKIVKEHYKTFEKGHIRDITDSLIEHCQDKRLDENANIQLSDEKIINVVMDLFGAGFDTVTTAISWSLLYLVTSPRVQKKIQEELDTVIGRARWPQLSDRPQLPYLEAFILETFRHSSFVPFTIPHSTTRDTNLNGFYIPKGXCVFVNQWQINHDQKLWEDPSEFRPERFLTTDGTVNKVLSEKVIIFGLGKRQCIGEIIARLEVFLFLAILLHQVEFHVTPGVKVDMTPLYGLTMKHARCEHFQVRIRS
Conditions: sheep liver microsomes, ref Miró et al. 2020b, 2020c; cited from earlier work. On the technique in general: Liver microsomes are a subcellular fraction often used to study metabolism.

Series [2] deals with gram-positive and negative bacteria. The following applies: ref Nagoor Meeran et al., 2017; cited from earlier work.
The test system of series [3] is FMO. The following applies: sheep liver microsomes, ref Miró et al. 2020b, 2020c; cited from earlier work.
Another series has as its system Caenorhabditis elegans. Conditions: read-out: LC50 (mortality); in vitro; ref Abdel-Rahman et al., 2013; cited from earlier work.
The format of series [4] is in vivo, Corriedale lambs. The following applies: lambs.
In series [5] the test system is Teladorsagia circumcincta. The following applies: in vitro; ref Helal et al., 2020; cited from earlier work.
The subject of series [6] is FMO. Kind of series: FMO-dependent metabolism: BZ N-oxidase activity in sheep liver microsomes. It is filed as in vitro ADME.
The test system of a further series is Trichostrongylus axei. Conditions: in vitro; ref Helal et al., 2020; cited from earlier work.
The conditions of series [7]: rats, cited from earlier work.
Series [8] relates to Haemonchus contortus. Conditions: in vitro; ref Helal et al., 2020; cited from earlier work.
Series [9] has as its system Haemonchus contortus. Kind of series: Fecal egg count reduction in lambs infected with resistant H. contortus. It is filed as in vivo. In outline: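 Corriedale lambs artificially infected with a resistant H. contortus isolate received yeast-encapsulated test compound, 100 mg/kg orally, as four doses every 24 h. Faeces were sampled on days −1, 7 and 14, and epg was counted by modified McMaster (sensitivity 10 epg). FECR was calculated per McKenna from arithmetic mean epg: day −1 (T1) versus days 7 and 14 (T2).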

For series [10], the system named is Ancylostoma ceylanicum and Trichuris muris. The following applies: encapsulated monoterpene, in vitro; ref Mirza et al., 2020; cited from earlier work.
Series [11] in a line: GNL plasma levels after yeast-encapsulated GNL in the FEC trial. It is filed as in vivo, Corriedale lambs. Conditions: lambs; yeast-encapsulated GNL 100 mg/kg oral, four doses every 24 h.

`Cc1ccc(C(C)C)cc1O` [carvacrol]: the “decrease of LC50 after encapsulation compared to non-encapsulated” value with Rhipicephalus microplus is listed as 2.5 fold.

With `Cc1ccc(C(C)C)c(O)c1` [TML, thymol], the “effect on formation of ABZ from ABZSO” value in the series with ruminal incubations is recorded as “completely abolish”. Moreover, the “effect on S-oxygenation of ABZ” value with sheep liver microsomes is reported as “delayed”. Besides, the “effect on systemic exposure of ABZ metabolites” value in [1] is given as “did not improve”. Further, the “effect on CYP1A1-dependent metabolism” value on CYP1A1 is “inhibited”. In series [2], the MIC is given as 150 µg/mL (≈ 999 µM). The “effect on FMO-dependent metabolism” value in the series with FMO [3] is given as “inhibited”.

For `CC(C)=CCC/C(C)=C/CO` [GNL, 3,7-dimethylocta-trans-2,6-dien-1-ol], in the series with Caenorhabditis elegans, the LC50 is 14 µg/mL (≈ 90.8 µM). Moreover, the “mean GNL plasma concentration expressed” value in [4] (1 h after second oral dose of GNL 100 mg/kg) turned out to be 0.02 mM. Also, the “mean GNL plasma concentration” value in series [4] (1 h after second oral dose of GNL 100 mg/kg (emulsion)) was 3.04 ± 1.33 µg/mL and 3.04 µg/mL. Also, the figures for the “reduction of larval motility” value (in [5]; in the series on Trichostrongylus axei; in the series on Haemonchus contortus [8]) were 94%, 90% and 82%, respectively. For the same compound, the “BZ N-oxidase activity, lower compared to absence of GNL” value in the series on FMO [6] (0.2 mM GNL) is on record as 65.5 ± 13.6%. The “BZ N-oxidase activity (FMO pathway), lower compared to absence of GNL” value in the series with FMO [6] (2 mM GNL) is 84.5 ± 4.84% and 84.5%. Besides, the elimination half-life result in series [7] (intravenous infusion of 12.5 mg, ref Pavan et al. (2018)) was “about 12 min”. Further, the “time at which Cmax in the bloodstream was achieved” value in series [7] (oral administration, ref Pavan et al., 2018) is reported as 30 min. In the series on Haemonchus contortus [9] (7 and 14 days after first dose, four doses of GNL), the “effect on fecal egg counts” value was “did not significantly decrease”. Also, in the series with Haemonchus contortus [9] (day 14, lambs, GNL 100 mg/kg oral x 4, 95% LCL-UCL 0-82.3), the “FECR (fecal egg count reduction), in vivo efficacy” value is recorded as 40.5%. In addition, the classification of action result in series [10] was “fast acting at a moderately high dose”. Moreover, the “time of GNL detection in plasma” value in [11] is on record as “detected in plasma only at 1 h post-treatment; also recorded: detected in plasma only at 1 h post-administration”.

(Values after paper PMC9486669 (Veterinary and Animal Science, 2022).)
